Our source for the Activity, EC50 and IC50 values is ChEMBL document CHEMBL4184148 (Bioorg Med Chem Lett, 2017).

Usually EC50 stands for the midpoint of the concentration-response curve. As usually defined, the IC50 is the point on the concentration scale where inhibition reaches its midpoint.

The target in test [1] is Calcium/calmodulin-dependent protein kinase type 1D (Homo sapiens) (UniProt Q8IU85). Description: Binding affinity to wild-type human partial length CAMK1D (M1 to K299 residues) expressed in Escherichia coli BL21 at 1 uM by Kinomescan method relative to control.
In test [2] the target is Leucine-rich repeat serine/threonine-protein kinase 2 (Homo sapiens, UniProt Q5S007). Description: Binding affinity to wild-type human partial length LRRK2 (H970 to E2527 residues) expressed in HEK293 cells at 1 uM by Kinomescan method relative to control. The class given is cell-based.
Test [3] addresses Serine/threonine-protein kinase RIO1 (Homo sapiens) (UniProt Q9BRS2). In words: Binding affinity to wild-type human full length RIOK1 (M1 to K568 residues) expressed in Escherichia coli BL21 at 1 uM by Kinomescan method relative to control.
Test [4] relates to Mast/stem cell growth factor receptor Kit (Homo sapiens), P10721 [L576P]. In words: Binding affinity to human partial length KIT L576P mutant (Y545 to D952 residues) expressed in Escherichia coli BL21 at 1 uM by Kinomescan method relative to control.
Test [5] deals with Tyrosine-protein kinase JAK1 (Homo sapiens) (UniProt P23458). In words: Binding affinity to wild-type human partial length JAK1 JH1 catalytic domain (V856 to K1154 residues) expressed in Escherichia coli BL21 at 1 uM by Kinomescan method relative to control.
Test [6] deals with Serine/threonine-protein kinase Nek5 (Homo sapiens) (UniProt Q6P3R8). In words: Binding affinity to wild-type human partial length NEK5 (M1 to M279 residues) expressed in Escherichia coli BL21 at 1 uM by Kinomescan method relative to control.
Test [7] deals with 3-phosphoinositide-dependent protein kinase 1 (Homo sapiens) (UniProt O15530). In words: Binding affinity to wild-type human full length PDPK1 (M1 to Q556 residues) expressed in Escherichia coli BL21 at 1 uM by Kinomescan method relative to control. The essentials:
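Kinome-wide competition binding panel run by an outside provider, with each compound tested at a single concentration. Activity is read against the kinase panel.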

Test [8] has as its target Serine/threonine-protein kinase NIM1 (Homo sapiens) (UniProt Q8IY84). Description: Binding affinity to wild-type human partial length NIM1 (Q44 to N355 residues) expressed in HEK293 cells at 1 uM by Kinomescan method relative to control. The class given is cell-based.
Test [9] has as its target Serine/threonine-protein kinase 24 (Homo sapiens) (UniProt Q9Y6E0). Description: Binding affinity to wild-type human partial length MST3 (A30 to S311 residues) expressed in Escherichia coli BL21 at 1 uM by Kinomescan method relative to control.
Test [10] concerns the target Death-associated protein kinase 1 (Homo sapiens) (UniProt P53355). In words: Binding affinity to wild-type human partial length DAPK1 (M1 to F296 residues) expressed in Escherichia coli BL21 at 1 uM by Kinomescan method relative to control.
Test [11] deals with Homeodomain-interacting protein kinase 4 (Homo sapiens) (UniProt Q8NE63). In words: Binding affinity to wild-type human partial length HIPK4 (M1 to V384 residues) expressed in Escherichia coli BL21 at 1 uM by Kinomescan method relative to control.
Test [12] concerns Tyrosine-protein kinase ABL1 (Homo sapiens), P00519 [F317I]. Description: Binding affinity to human phosphorylated ABL1 F317I mutant (S229 to K512 residues) expressed in HEK293 cells at 1 uM by Kinomescan method relative to control. The class given is cell-based.
The target of test [13] is Dual specificity protein kinase CLK1 (Homo sapiens) (UniProt P49759). Description: Binding affinity to wild-type human full length CLK1 (M1 to I484 residues) expressed in Escherichia coli BL21 at 1 uM by Kinomescan method relative to control. The essentials: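 Run as one kinome-wide competition binding panel with each compound at a single fixed concentration. Results were plotted as a kinome-wide selectivity map.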

Test [14] deals with Phosphatidylinositol 4,5-bisphosphate 3-kinase catalytic subunit alpha isoform (Homo sapiens), P42336 [I800L]. Description: Binding affinity to human partial length PIK3CA I800L mutant (R108 to N1068 residues) expressed in HEK293 cells at 1 uM by Kinomescan method relative to control. The class given is cell-based.
The target in test [15] is Calcium/calmodulin-dependent protein kinase type 1G (Homo sapiens) (UniProt Q96NX5). Description: Binding affinity to wild-type human partial length CAMK1G (M1 to A342 residues) expressed in Escherichia coli BL21 at 1 uM by Kinomescan method relative to control.
For a further test, the target named is T1, Aurora kinase A (Homo sapiens, UniProt O14965).
T1 sequence (O14965 whole entry): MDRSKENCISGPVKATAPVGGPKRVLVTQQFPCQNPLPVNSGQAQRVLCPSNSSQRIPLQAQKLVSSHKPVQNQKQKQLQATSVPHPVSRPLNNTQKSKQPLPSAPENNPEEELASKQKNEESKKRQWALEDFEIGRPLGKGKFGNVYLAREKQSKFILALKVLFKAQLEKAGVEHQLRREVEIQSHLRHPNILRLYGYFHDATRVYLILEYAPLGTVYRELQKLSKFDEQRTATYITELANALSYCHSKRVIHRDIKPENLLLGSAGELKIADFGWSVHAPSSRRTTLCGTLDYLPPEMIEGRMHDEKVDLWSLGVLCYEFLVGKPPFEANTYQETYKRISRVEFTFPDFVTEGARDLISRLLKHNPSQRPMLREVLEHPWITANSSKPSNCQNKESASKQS
In words: Inhibition of Aurora A auto-phosphorylation in human HCT116 cells after 4 hrs by Western blot analysis. It counts as cell-based. The essentials: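 Cells treated with compound in dose response for 4 h. Phospho-Aurora A (auto-phosphorylation) read by western blot. EC50 derived from dose-response curves over three replicate experiments.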
Background: In western blotting, separated proteins are transferred to a membrane and probed.

The target of test [16] is Mitogen-activated protein kinase kinase kinase 11 (Homo sapiens) (UniProt Q16584). In words: Binding affinity to wild-type human partial length MLK3 (I77 to W399 residues) expressed in Escherichia coli BL21 at 1 uM by Kinomescan method relative to control.
In test [17] the target is Phosphatidylinositol 4,5-bisphosphate 3-kinase catalytic subunit delta isoform (Homo sapiens) (UniProt O00329). In words: Binding affinity to wild-type human partial length PIK3CD (R108 to Q1044 residues) expressed in HEK293 cells at 1 uM by Kinomescan method relative to control. It counts as cell-based.
The target in test [18] is Serine/threonine-protein kinase Sgk3 (Homo sapiens) (UniProt Q96BR1). In words: Binding affinity to wild-type human partial length SGK3 (M119 to L496 residues) expressed in HEK293 cells at 1 uM by Kinomescan method relative to control. The class given is cell-based.
Test [19] has as its target Ribosomal protein S6 kinase alpha-1 (Homo sapiens) (UniProt Q15418). In words: Binding affinity to wild-type human partial length C-terminal RSK1 kinase domain 2 (P360 to L681 residues) expressed in Escherichia coli BL21 at 1 uM by Kinomescan method relative to control.
Test [20] concerns the target Bromodomain-containing protein 4 (Homo sapiens, UniProt O60885). In words: Inhibition of BRD4 (unknown origin) by AlphaScreen assay. In general terms: In Alpha technology, singlet oxygen from a donor bead excites a nearby acceptor bead.
The target of test [21] is Ephrin type-B receptor 2 (Homo sapiens) (UniProt P29323). In words: Binding affinity to wild-type human partial length EPHB2 (I597 to L902 residues) expressed in Escherichia coli BL21 at 1 uM by Kinomescan method relative to control.

Leucine-rich repeat serine/threonine-protein kinase 2, sequence (Q5S007 whole entry, the tested form may be a part): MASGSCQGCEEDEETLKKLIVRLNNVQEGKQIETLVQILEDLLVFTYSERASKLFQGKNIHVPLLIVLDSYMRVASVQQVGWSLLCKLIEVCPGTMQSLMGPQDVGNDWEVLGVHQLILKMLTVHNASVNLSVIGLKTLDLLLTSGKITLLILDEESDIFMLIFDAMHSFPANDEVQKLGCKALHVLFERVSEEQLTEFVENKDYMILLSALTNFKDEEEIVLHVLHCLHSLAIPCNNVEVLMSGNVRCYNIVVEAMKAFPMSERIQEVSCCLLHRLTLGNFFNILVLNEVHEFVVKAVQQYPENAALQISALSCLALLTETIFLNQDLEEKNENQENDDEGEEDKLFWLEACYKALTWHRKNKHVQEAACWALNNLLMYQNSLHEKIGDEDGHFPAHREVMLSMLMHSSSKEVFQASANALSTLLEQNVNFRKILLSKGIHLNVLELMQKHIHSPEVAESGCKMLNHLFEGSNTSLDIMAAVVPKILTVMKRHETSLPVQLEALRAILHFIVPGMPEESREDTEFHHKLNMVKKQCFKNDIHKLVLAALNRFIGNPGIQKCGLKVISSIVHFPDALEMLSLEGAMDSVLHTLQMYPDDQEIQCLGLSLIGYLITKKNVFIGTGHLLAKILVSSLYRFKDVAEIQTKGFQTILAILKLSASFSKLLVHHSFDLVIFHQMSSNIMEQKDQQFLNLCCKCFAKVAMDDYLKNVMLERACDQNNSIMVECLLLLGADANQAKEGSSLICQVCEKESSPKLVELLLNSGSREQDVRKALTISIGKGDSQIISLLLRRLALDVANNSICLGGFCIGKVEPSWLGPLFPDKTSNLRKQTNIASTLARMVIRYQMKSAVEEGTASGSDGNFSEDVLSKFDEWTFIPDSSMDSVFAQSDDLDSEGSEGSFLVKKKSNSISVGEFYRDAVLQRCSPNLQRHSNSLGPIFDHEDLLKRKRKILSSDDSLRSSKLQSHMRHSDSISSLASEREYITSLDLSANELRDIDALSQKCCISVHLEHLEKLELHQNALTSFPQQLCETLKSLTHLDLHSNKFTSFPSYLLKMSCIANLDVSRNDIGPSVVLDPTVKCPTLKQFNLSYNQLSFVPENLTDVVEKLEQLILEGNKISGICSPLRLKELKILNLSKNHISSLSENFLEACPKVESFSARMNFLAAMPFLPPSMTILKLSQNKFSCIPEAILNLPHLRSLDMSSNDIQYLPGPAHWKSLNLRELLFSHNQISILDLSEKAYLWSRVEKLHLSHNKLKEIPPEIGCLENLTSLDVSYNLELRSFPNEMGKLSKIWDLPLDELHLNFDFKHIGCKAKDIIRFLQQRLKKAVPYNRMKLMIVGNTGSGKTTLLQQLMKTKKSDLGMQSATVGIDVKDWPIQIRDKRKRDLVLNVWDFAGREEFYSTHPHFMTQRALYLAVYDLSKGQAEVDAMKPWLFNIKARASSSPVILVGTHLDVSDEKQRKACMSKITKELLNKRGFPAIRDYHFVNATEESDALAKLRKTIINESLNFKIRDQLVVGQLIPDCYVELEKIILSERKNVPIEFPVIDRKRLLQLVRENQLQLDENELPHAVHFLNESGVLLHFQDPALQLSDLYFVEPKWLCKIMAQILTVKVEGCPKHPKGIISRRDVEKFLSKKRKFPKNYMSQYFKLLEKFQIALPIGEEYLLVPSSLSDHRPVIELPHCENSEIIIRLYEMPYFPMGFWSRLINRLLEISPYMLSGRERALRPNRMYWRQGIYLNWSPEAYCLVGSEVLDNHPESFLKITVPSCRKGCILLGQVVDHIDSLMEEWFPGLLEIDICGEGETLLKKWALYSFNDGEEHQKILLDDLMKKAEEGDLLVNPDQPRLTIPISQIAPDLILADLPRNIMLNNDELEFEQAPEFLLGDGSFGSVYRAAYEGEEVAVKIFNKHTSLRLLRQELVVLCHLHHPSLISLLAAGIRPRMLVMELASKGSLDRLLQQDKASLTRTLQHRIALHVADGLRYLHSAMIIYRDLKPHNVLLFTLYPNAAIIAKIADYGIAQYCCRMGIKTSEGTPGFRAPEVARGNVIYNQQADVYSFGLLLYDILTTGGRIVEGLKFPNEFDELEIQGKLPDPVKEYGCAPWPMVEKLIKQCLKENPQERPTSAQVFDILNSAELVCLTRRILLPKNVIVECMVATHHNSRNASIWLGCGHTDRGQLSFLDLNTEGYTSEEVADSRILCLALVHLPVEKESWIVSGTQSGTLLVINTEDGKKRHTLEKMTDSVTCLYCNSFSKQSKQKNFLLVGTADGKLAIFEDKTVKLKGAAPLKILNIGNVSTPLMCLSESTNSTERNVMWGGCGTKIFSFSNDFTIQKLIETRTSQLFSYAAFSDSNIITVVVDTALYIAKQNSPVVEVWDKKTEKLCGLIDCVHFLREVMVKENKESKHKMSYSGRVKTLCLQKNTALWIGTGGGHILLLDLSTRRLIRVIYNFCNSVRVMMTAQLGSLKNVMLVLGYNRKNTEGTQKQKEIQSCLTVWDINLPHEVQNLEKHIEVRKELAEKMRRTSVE
Ribosomal protein S6 kinase alpha-1 (Homo sapiens), sequence (Q15418 whole entry, the tested form may be a part): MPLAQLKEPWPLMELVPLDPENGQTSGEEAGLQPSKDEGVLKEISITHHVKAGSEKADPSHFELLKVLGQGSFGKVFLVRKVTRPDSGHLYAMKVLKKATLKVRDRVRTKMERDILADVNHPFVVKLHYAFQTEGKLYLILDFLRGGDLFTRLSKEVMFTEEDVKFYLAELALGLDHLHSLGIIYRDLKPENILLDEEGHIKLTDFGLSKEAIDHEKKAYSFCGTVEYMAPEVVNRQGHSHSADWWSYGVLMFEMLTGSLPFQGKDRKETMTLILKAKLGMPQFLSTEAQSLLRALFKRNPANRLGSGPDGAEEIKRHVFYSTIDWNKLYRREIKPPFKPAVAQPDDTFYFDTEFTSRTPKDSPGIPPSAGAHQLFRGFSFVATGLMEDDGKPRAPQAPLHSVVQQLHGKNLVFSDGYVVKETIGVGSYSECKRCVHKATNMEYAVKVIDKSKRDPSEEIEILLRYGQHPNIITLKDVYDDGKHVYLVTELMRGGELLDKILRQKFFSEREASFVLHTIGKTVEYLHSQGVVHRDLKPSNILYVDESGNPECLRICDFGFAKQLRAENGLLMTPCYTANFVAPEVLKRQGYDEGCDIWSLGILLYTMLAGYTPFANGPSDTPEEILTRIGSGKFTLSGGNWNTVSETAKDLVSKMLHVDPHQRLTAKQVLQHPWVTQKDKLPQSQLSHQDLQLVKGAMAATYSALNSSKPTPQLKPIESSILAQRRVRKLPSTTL
Mitogen-activated protein kinase kinase kinase 11 (Homo sapiens), sequence (Q16584 whole entry, looked up, the tested form may be a part, canonical isoform): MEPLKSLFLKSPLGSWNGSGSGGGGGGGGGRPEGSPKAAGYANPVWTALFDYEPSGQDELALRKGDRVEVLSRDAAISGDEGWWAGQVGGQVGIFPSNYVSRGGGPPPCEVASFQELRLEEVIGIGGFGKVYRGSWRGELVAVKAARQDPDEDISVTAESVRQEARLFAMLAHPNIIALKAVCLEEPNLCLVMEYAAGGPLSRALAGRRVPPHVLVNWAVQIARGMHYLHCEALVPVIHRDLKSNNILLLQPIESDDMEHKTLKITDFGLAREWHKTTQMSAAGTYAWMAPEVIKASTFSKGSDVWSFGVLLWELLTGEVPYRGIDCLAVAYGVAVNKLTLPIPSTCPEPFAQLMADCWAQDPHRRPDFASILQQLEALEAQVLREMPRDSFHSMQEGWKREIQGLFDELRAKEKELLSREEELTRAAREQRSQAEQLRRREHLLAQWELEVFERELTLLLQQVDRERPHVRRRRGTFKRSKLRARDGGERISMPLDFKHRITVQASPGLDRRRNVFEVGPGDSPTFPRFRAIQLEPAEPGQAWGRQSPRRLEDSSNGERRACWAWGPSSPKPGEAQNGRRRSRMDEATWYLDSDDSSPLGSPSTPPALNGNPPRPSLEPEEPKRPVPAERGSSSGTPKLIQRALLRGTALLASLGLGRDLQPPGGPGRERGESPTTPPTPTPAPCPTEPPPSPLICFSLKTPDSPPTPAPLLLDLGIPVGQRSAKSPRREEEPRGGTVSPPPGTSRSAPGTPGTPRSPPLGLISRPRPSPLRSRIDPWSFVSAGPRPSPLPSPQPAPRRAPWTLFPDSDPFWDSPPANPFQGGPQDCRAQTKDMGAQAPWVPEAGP
Serine/threonine-protein kinase Nek5 (Homo sapiens), sequence (Q6P3R8 whole entry, the tested form may be a part): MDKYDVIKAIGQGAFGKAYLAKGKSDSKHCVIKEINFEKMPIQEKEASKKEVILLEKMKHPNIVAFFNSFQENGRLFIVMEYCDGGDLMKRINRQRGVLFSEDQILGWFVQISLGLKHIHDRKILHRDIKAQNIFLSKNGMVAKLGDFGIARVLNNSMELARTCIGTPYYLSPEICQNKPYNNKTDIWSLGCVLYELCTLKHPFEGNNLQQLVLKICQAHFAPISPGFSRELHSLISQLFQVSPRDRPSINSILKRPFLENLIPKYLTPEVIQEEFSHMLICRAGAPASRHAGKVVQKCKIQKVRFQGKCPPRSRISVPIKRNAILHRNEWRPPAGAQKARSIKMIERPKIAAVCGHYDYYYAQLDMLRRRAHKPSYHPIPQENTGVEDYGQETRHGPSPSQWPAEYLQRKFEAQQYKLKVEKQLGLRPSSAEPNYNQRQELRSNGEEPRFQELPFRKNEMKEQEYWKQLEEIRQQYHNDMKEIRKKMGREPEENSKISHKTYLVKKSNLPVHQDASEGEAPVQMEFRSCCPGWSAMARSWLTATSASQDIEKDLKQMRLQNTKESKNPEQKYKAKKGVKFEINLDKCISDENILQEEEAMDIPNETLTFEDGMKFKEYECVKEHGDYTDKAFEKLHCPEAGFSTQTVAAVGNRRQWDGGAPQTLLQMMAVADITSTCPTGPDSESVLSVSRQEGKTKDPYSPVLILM

Turning to `CCC(=O)Nc1ccc(C(=O)Nc2ccc(Nc3ncc4c(n3)N(C)c3ccc(C)cc3C(=O)N4C)cc2)cc1`, the Activity in [1] turned out to be 88%; in [2], 72%; in [3], 68%; in test [4] it was 71%; in [5], 86%; in [6] it was 86%. In addition, the Activity in [7] is 96%; in test [8], 100%; in [9] it was 100%; in [10], 90%; in test [11] it was 95%; in test [12] it was 63%. In addition, the Activity in [13] was found to be 98%; in test [14] it was 78%; in test [15], 100%; in [16], 95%; in [17], 75%; in test [18], 81%. The figures for the Activity in [19] and in [21] were 99% and 93%, respectively. In addition, the EC50 on Aurora kinase A is 0.038 µM. Further, in test [20], the IC50 amounted to 34 µM.

As for `C=CC(=O)Nc1ccc(C(=O)Nc2ccc(Nc3ncc4c(n3)N(C)c3ccc(C)cc3C(=O)N4C)cc2)cc1`, the Activity is 100% in test [1]; 85% in test [2]; 84% in test [3]; 85% in test [4]; 96% in [5]; 100% in [6]. In addition, the Activity in [7] amounted to 100%; in [8] it was 98%; in [9] it was 100%; in test [10], 100%; in test [11], 95%; in test [12], 100%. The Activity in test [13] is 100%; in test [14] it was 76%; in [15], 100%; in test [16], 83%; in test [17] it was 55%; in test [18], 79%. Further, the Activity in test [19] and in test [21] was 96% each time. Also, the EC50 on Aurora kinase A came to 0.0058 µM. Moreover, the midpoint of inhibition in test [20], the IC50, lay at 37 µM.
